Results reported in ChEMBL document CHEMBL1148771, “Design and synthesis of HIV-1 protease inhibitors incorporating oxazolidinones as P2/P2' ligands in pseudosymmetric dipeptide isosteres” (J Med Chem, 2007).

Assays:
[1] = molecular target: Protease (Human immunodeficiency virus 1, UniProt Q9YQ12); test: Inhibition of Wild type HIV1 Protease by FRET based assay
[2] = Inhibition of HIV1 Protease M1 variant by FRET based assay; parameters: species or system Human immunodeficiency virus 1
[3] = Inhibition of HIV1 Protease M2 variant by FRET based assay; parameters: species or system Human immunodeficiency virus 1
[4] = Inhibition of HIV1 Protease M3 variant by FRET based assay; parameters: species or system Human immunodeficiency virus 1
[5] = system: Human immunodeficiency virus 1; test: Antiviral activity against HIV1 infected MT4 cells by MTT method; format: functional, organism-based; settings: Human immunodeficiency virus 1, MT4
How it was run: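 HIV-1 4–3 (100 CCID50) infected MT-4 cells, washed in PBS, seeded at 4 × 10⁴ cells/well in RPMI with 10% FBS. Compound dilutions added in triplicate at 0.5% DMSO final, 5 days at 37 °C, 5% CO₂, mock-infected controls in parallel. MTT added for 4 h, formazan solubilized, absorbance read at 540/690 nm.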

Chain of Protease (Q9YQ12 whole entry): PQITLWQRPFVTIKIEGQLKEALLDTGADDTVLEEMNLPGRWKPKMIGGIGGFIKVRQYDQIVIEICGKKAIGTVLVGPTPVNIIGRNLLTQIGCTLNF

SMILES | Ki [1] [nM] | Ki [2] [nM] | Ki [3] [nM] | Ki [4] [nM] | EC50 [5] [nM]
Cc1cccc(C)c1OCC(=O)N[C@@H](Cc1ccccc1)[C@@H](O)C[C@H](Cc1ccccc1)NC(=O)[C@H]1CN(c2ccccc2)C(=O)O1 | 4730 |  |  |  | 
COC(=O)N[C@H](C(=O)N[C@@H](Cc1ccccc1)[C@@H](O)CN(Cc1ccc(-c2ccccn2)cc1)NC(=O)[C@@H](NC(=O)OC)C(C)(C)C)C(C)(C)C [ATAZANAVIR] |  | 0.33 | 0.009 | 0.49 | 
CC(=O)N[C@H](C(=O)N[C@@H](Cc1ccccc1)C[C@H](O)[C@H](Cc1ccccc1)NC(=O)[C@@H]1CN(c2cccc(C(C)=O)c2)C(=O)O1)C(C)C |  | 82.3 | 1.67 | 122 | 620
CC(=O)c1cccc(N2C[C@@H](C(=O)N[C@@H](Cc3ccccc3)[C@@H](O)C[C@H](Cc3ccccc3)NC(=O)COc3c(C)cccc3C)OC2=O)c1 | 35.1 |  |  |  | 
CC(C)[C@@H](C(=O)N[C@@H](Cc1ccccc1)C[C@H](O)[C@H](Cc1ccccc1)NC(=O)[C@@H]1CN(c2ccccc2)C(=O)O1)N1CCCNC1=O |  | 175 | 13.9 | 185 | 1210
COC(=O)N[C@H](C(=O)N[C@@H](Cc1ccccc1)C[C@H](O)[C@H](Cc1ccccc1)NC(=O)[C@@H]1CN(c2ccccc2)C(=O)O1)C(C)(C)C | 3.51 | 131 | 14 | 392 | 1030
O=C(N[C@@H](Cc1ccccc1)[C@@H](O)CN(Cc1ccc(-c2ccccn2)cc1)NC(=O)[C@@H]1CN(c2ccccc2)C(=O)O1)[C@@H]1CN(c2ccccc2)C(=O)O1 | 300 |  |  |  | 
CC(=O)c1ccc(N2C[C@@H](C(=O)N[C@@H](Cc3ccccc3)[C@@H](O)C[C@H](Cc3ccccc3)NC(=O)COc3c(C)cccc3C)OC2=O)cc1 | 39.9 |  |  |  | 
O=C(Cc1ccc2c(c1)OCO2)N[C@@H](Cc1ccccc1)[C@@H](O)C[C@H](Cc1ccccc1)NC(=O)[C@@H]1CN(c2ccccc2)C(=O)O1 | 657 |  |  |  | 
CC(C)CN(C[C@@H](O)[C@H](Cc1ccccc1)NC(=O)O[C@H]1CCOC1)S(=O)(=O)c1ccc(N)cc1 |  | 0.15 | 0.21 | 1.4 | 40
CC(=O)N[C@H](C(=O)N[C@@H](Cc1ccccc1)C[C@H](O)[C@H](Cc1ccccc1)NC(=O)[C@@H]1CN(c2ccccc2)C(=O)O1)C(C)C |  | 51.2 | 3.1 | 112 | 790
CC(C)(C)NC(=O)[C@@H]1C[C@@H]2CCCC[C@@H]2CN1C[C@@H](O)[C@H](Cc1ccccc1)NC(=O)[C@H](CC(N)=O)NC(=O)c1ccc2ccccc2n1 |  | 89.5 | 1.03 | 78.4 | 10
COC(=O)N[C@H](C(=O)N[C@@H](Cc1ccccc1)[C@@H](O)CN(CC(C)C)NC(=O)[C@@H]1CN(c2ccccc2)C(=O)O1)C(C)(C)C | 10.6 |  |  |  | 
CC(=O)N[C@H](C(=O)N[C@@H](Cc1ccccc1)C[C@H](O)[C@H](Cc1ccccc1)NC(=O)[C@@H]1CN(c2ccc(F)c(F)c2)C(=O)O1)C(C)C | 2.13 | 168 | 3.9 | 282 | 360
Cc1cccc(C)c1OCC(=O)N[C@@H](Cc1ccccc1)[C@@H](O)C[C@H](Cc1ccccc1)NC(=O)[C@H](C(C)C)N1CCCNC1=O [LOPINAVIR] |  | 6.1 | 0.04 | 0.9 | 10
Cc1cccc(C)c1OCC(=O)N[C@@H](Cc1ccccc1)[C@@H](O)C[C@H](Cc1ccccc1)NC(=O)[C@@H]1CN(c2ccccc2)C(=O)O1 | 7.28 | 364 | 18.3 | 447 | 
Cc1cccc(C)c1OCC(=O)N[C@@H](Cc1ccccc1)[C@@H](O)C[C@H](Cc1ccccc1)NC(=O)[C@@H]1CN(c2cccc(C(F)(F)F)c2)C(=O)O1 | 21.6 |  |  |  | 
CC(=O)N[C@H](C(=O)N[C@@H](Cc1ccccc1)C[C@H](O)[C@H](Cc1ccccc1)NC(=O)[C@@H]1CN(c2cccc(C(F)(F)F)c2)C(=O)O1)C(C)C | 2.62 |  |  |  | 
CC(=O)c1cccc(N2C[C@@H](C(=O)N[C@@H](Cc3ccccc3)[C@@H](O)CN(Cc3ccc(-c4ccccn4)cc3)NC(=O)[C@@H]3CN(c4cccc(C(C)=O)c4)C(=O)O3)OC2=O)c1 | 1090 |  |  |  | 
Cc1cccc(C)c1OCC(=O)N[C@@H](Cc1ccccc1)C[C@H](O)[C@H](Cc1ccccc1)NC(=O)[C@@H]1CN(c2ccccc2)C(=O)O1 | 8.05 |  |  |  | 
O=C(N[C@@H](Cc1ccccc1)[C@@H](O)C[C@H](Cc1ccccc1)NC(=O)[C@@H]1CN(c2cccc(C(F)(F)F)c2)C(=O)O1)OCc1cccnc1 | 41.1 |  |  |  | 
COC(=O)N[C@H](C(=O)NN(CC(C)C)C[C@H](O)[C@H](Cc1ccccc1)NC(=O)[C@@H]1CN(c2ccccc2)C(=O)O1)C(C)(C)C | 7 | 231 | 39.2 | 549 | 
